Published values gathered from unrelated publications.
Lines come from different studies, so protocols differ.
KCNA1: Potassium voltage-gated channel subfamily A member 1 (KCNA1, Homo sapiens, UniProt Q09470)

SMILES	target	assay	test system	conditions	measurement	result
CC[C@H](C)[C@H](NC(=O)[C@H](CCC(N)=O)NC(=O)[C@H](CCCNC(=N)N)NC(=O)[C@H](CO)NC(=O)[C@H](Cc1c[nH]cn1)NC(=O)[C@@H]1CCCN1C(=O)[C@H](C)NC(=O)[C@H](CO)NC(=O)[C@H](CC(C)C)NC(=O)CNC(=O)[C@@H]1CCCN1C(=O)[C@H](CCC(N)=O)NC(=O)[C@H](CCC(N)=O)NC(=O)[C@H](CCCNC(=N)N)NC(=O)[C@H](CO)NC(=O)CNC(=O)[C@H](CO)NC(=O)[C@H](CO)NC(=O)[C@H](CCC(=O)O)NC(=O)[C@@H]1CCCN1C(=O)[C@@H]1CCCN1C(=O)[C@@H]1CCCN1C(=O)[C@H](CO)NC(=O)[C@H](CC(C)C)NC(=O)[C@H](CO)NC(=O)[C@@H](NC(=O)CN)[C@@H](C)O)C(=O)N1CCC[C@H]1C(=O)N[C@@H](C)C(=O)N1CCC[C@H]1C(=O)N[C@@H](CCC(N)=O)C(=O)NCC(=O)N[C@@H](C)C(=O)N[C@H](C(=O)N[C@@H](CC(C)C)C(=O)N[C@H](C(=O)N[C@@H](CCC(N)=O)C(=O)N[C@@H](CCCNC(=N)N)C(=O)N[C@@H](CCC(=O)O)C(=O)N[C@@H](CCCCN)C(=O)N[C@@H](CC(=O)O)C(=O)N[C@@H](CC(C)C)C(=O)N1CCC[C@H]1C(=O)N[C@@H](CC(N)=O)C(=O)N[C@@H](Cc1ccc(O)cc1)C(=O)N[C@@H](CC(N)=O)C(=O)N[C@@H](Cc1c[nH]c2ccccc12)C(=O)N[C@@H](CC(N)=O)C(=O)N[C@@H](CO)C(=O)N[C@@H](Cc1ccccc1)C(=O)NCC(=O)N[C@@H](CC(C)C)C(=O)N[C@@H](CCCNC(=N)N)C(=O)N[C@@H](Cc1ccccc1)C(N)=O)C(C)C)C(C)C	KiSS-1 receptor (KISS1R, Homo sapiens, UniProt Q969F8)	inositol phosphate, agonist, TR-FRET	HEK293		Emax	96.1%
C=CC(=O)N1CCC(COCC(=O)N2CCN(c3nc(-c4cnc(N)nc4C(F)F)nc(N4CCOC[C@@H]4C)n3)CC2)CC1	Serine/threonine-protein kinase SBK1 (SBK1, Homo sapiens, UniProt Q52WX2)	binding, competition with immobilised ligand		1 µM	remaining binding	100%
COc1cc(-c2cncc3c2CN(C)Cc2cc(N4CCNCC4)ccc2-3)cc(OC)c1OC	Casein kinase II subunit alpha' (CSNK2A2, Homo sapiens, UniProt P19784)	enzyme activity, inhibitor		1 µM	remaining activity	105%
O=C1NC(=O)C(c2ccccc2)(c2ccccc2)N1	KCNA1	ion current, inhibitor, patch clamp		30 µM	inhibition	20.6%
CNc1ncc2c(/C=C/C(=O)N3CCC(OC)CC3)nn(Cc3cccc(C(F)(F)F)c3)c2n1	Cyclin-dependent kinase 3, with cyclin E1 (CDK3, Homo sapiens, UniProt Q00526)	enzyme activity, inhibitor, radiometric		1 µM	remaining activity	93%
CC(C)NCC(O)COc1cccc2ccccc12 (stereo not drawn)	KCNA1	ion current, inhibitor, patch clamp		10 µM	inhibition	20.2%
Cc1cc([C@@H](C)Nc2ccccc2C(=O)O)c2nc(N3CCC(F)(F)CC3)c(C#N)c(=O)n2c1	Serine/threonine-protein kinase PAK 4 (PAK4, Homo sapiens, UniProt O96013)	binding, competition with immobilised ligand		1 µM	remaining binding	100%
CNCCCC12CCC(c3ccccc31)c1ccccc12	KCNA1	ion current, inhibitor, patch clamp		10 µM	inhibition	19.8%
O=C(Cn1cc(C=CC(=O)c2ccc(F)cc2)nn1)Nc1nc(-c2ccccc2)cs1	Collagenase 3 (MMP13, Homo sapiens, UniProt P45452)	enzyme activity, inhibitor		0.5 µM	inhibition	35.8%
